Laboratory results from ChEMBL document CHEMBL1629497, “Synthesis and biological evaluation of new N-alkyl 1-aryl-5-(1H-pyrrol-1-yl)-1H-pyrazole-3-carboxamides as cannabinoid receptor ligands” (Eur J Med Chem, 2010).
Calls of active or inactive are those of the source. The rule behind the calls is not given here.

Experiments:
[1] = biological target: Cannabinoid receptor 2 (Homo sapiens, UniProt P34972); assay: Displacement of [3H]CP-55,940 from recombinant human CB2 receptor transfected in HEK cells; format: cell-based, HEK293
Summary of the method: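 Competition binding used membranes from HEK cells transfected with hCB1 or hCB2. Data are means of at least three experiments in duplicate. The selectivity index is Ki(CB2)/Ki(CB1).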

[2] = biological target: Cannabinoid receptor 1 (Homo sapiens, UniProt P21554); assay: biochemical; format: cell-based, HEK293
[3] = test system: Rattus norvegicus; assay: Antiobesity activity in diet-induced obese Wistar rat assessed as water intake at 0.1 mg/kg, ip measured after 24 hrs relative to vehicle-treated control; format: functional, organism-based; parameters: dose 0.1 mg/kg
Summary of the method: (§1)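 Adult male Wistar rats (~500 g) were individually housed on an inverted 12:12 h cycle with free access to chow and water. Groups of 7–8, matched for body weight and 3-day food intake, received vehicle or compound i.p. (saline with a few drops of Tween 80, 3 mL/kg) 30 min before lights off. Food and water were weighed at 1–6 h and 24 h. Analysis was by ANOVA and Mann-Whitney.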

[4] = test system: Rattus norvegicus; assay: Antiobesity activity in diet-induced obese Wistar rat assessed as water intake at 1 mg/kg, ip measured after 24 hrs relative to vehicle-treated control; format: functional, organism-based; parameters: dose 1 mg/kg; summary of the method: as §1
[5] = test system: Rattus norvegicus; assay: Antiobesity activity in diet-induced obese Wistar rat assessed as reduction in food intake at 10 mg/kg, ip measured after 24 hrs relative to vehicle-treated control; format: functional, organism-based; parameters: dose 10 mg/kg; summary of the method: as §1
[6] = test system: Rattus norvegicus; assay: Antiobesity activity in diet-induced obese Wistar rat assessed as water intake at 10 mg/kg, ip measured after 24 hrs relative to vehicle-treated control; format: functional, organism-based; parameters: dose 10 mg/kg; summary of the method: as §1
[7] = test system: Rattus norvegicus; assay: Antiobesity activity in diet-induced obese Wistar rat assessed as water intake at 3 mg/kg, ip measured after 24 hrs relative to vehicle-treated control; format: functional, organism-based; parameters: dose 3 mg/kg; summary of the method: as §1
[8] = test system: Rattus norvegicus; assay: Antiobesity activity in diet-induced obese Wistar rat assessed as reduction in food intake at 3 mg/kg, ip measured after 24 hrs relative to vehicle-treated control; format: functional, organism-based; parameters: dose 3 mg/kg; summary of the method: as §1
[9] = test system: Rattus norvegicus; assay: Antiobesity activity in diet-induced obese Wistar rat assessed as water intake at 10 mg/kg, ip measured upto 6 hrs relative to vehicle-treated control; format: functional, organism-based; parameters: dose 10 mg/kg; summary of the method: as §1
[10] = test system: Rattus norvegicus; assay: Antiobesity activity in diet-induced obese Wistar rat assessed as reduction in food intake at 3 mg/kg, ip measured after 1 to 6 hrs relative to vehicle-treated control; format: functional; parameters: scale not given: the % may be the effect or the level left; settings: route intraperitoneal; summary of the method: as §1
[11] = test system: Rattus norvegicus; assay: Antiobesity activity in diet-induced obese Wistar rat assessed as water intake at 3 mg/kg, ip measured upto 6 hrs relative to vehicle-treated control; format: functional, organism-based; parameters: dose 3 mg/kg; summary of the method: as §1
[12] = test system: Rattus norvegicus; assay: Antiobesity activity in diet-induced obese Wistar rat assessed as reduction in food intake at 10 mg/kg, ip measured after 1 to 6 hrs relative to vehicle-treated control; format: functional; parameters: scale not given: the % may be the effect or the level left; settings: route intraperitoneal; summary of the method: as §1
[13] = Tmax in Wistar rat brain at 10 mg/kg, ip; format: ADME, organism-based; parameters: dose 10 mg/kg, route intraperitoneal
Summary of the method: (§2)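 Rats (n = 18) were dosed at 10 mg/kg i.p. in 2% Tween 80/98% saline (1 mL/kg). Plasma and brain were sampled at 30, 60, 120, 240 and 480 min and 24 h, then stored at −80 °C. Samples were extracted with internal standard and quantified by LC-MS/MS against calibration curves. Non-compartmental analysis was used, and brain penetration was taken as the AUC ratio. Values are means of three rats.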

[14] = test system: Rattus norvegicus; assay: Antiobesity activity in diet-induced obese Wistar rat assessed as reduction in food intake at 1 mg/kg, ip measured after 1 to 6 hrs relative to vehicle-treated control; format: functional; parameters: scale not given: the % may be the effect or the level left; settings: route intraperitoneal; summary of the method: as §1
[15] = Cmax in Wistar rat brain at 10 mg/kg, ip; format: ADME, organism-based; parameters: dose 10 mg/kg, route intraperitoneal; summary of the method: as §2
[16] = Mean residence time in Wistar rat brain at 10 mg/kg, ip; format: ADME, organism-based; parameters: dose 10 mg/kg, route intraperitoneal; summary of the method: as §2
[17] = Tmax in Wistar rat plasma at 10 mg/kg, ip; format: ADME, organism-based; parameters: dose 10 mg/kg, route intraperitoneal; summary of the method: as §2
[18] = Cmax in Wistar rat plasma at 10 mg/kg, ip; format: ADME, organism-based; parameters: dose 10 mg/kg, route intraperitoneal; summary of the method: as §2
[19] = test system: Rattus norvegicus; assay: Antiobesity activity in diet-induced obese Wistar rat assessed as reduction in food intake at 0.1 mg/kg, ip measured after 1 to 6 hrs relative to vehicle-treated control; format: functional, organism-based; parameters: dose 0.1 mg/kg; summary of the method: as §1
[20] = test system: Brain; assay: Drug level in Wistar rat brain at 10 mg/kg, ip; format: ADME, organism-based; parameters: dose 10 mg/kg, route intraperitoneal; settings: in vivo; summary of the method: as §2
[21] = AUC (last) in Wistar rat plasma at 10 mg/kg, ip; format: ADME, organism-based; parameters: dose 10 mg/kg, route intraperitoneal, time 0 - last; summary of the method: as §2
[22] = test system: Rattus norvegicus; assay: Antiobesity activity in diet-induced obese Wistar rat assessed as water intake at 0.1 mg/kg, ip measured upto 6 hrs relative to vehicle-treated control; format: functional, organism-based; parameters: dose 0.1 mg/kg; summary of the method: as §1
[23] = Mean residence time in Wistar rat plasma at 10 mg/kg, ip; format: ADME, organism-based; parameters: dose 10 mg/kg, route intraperitoneal; summary of the method: as §2
[24] = test system: Rattus norvegicus; assay: Antiobesity activity in diet-induced obese Wistar rat assessed as water intake at 1 mg/kg, ip measured after upto 6 hrs relative to vehicle-treated control; format: functional, organism-based; parameters: dose 1 mg/kg; summary of the method: as §1
[25] = AUC in Wistar rat brain at 10 mg/kg, ip; format: ADME, organism-based; parameters: dose 10 mg/kg, route intraperitoneal; summary of the method: as §2
[26] = Half life in Wistar rat plasma at 10 mg/kg, ip; format: ADME, organism-based; parameters: dose 10 mg/kg, route intraperitoneal; summary of the method: as §2
[27] = Half life in Wistar rat brain at 10 mg/kg, ip; format: ADME, organism-based; parameters: dose 10 mg/kg, route intraperitoneal; summary of the method: as §2
[28] = test system: Rattus norvegicus; assay: Antiobesity activity in diet-induced obese Wistar rat assessed as reduction in food intake at 1 mg/kg, ip measured after 24 hrs relative to vehicle-treated control; format: functional, organism-based; parameters: dose 1 mg/kg; summary of the method: as §1

Sequence of Cannabinoid receptor 2 (P34972 whole entry): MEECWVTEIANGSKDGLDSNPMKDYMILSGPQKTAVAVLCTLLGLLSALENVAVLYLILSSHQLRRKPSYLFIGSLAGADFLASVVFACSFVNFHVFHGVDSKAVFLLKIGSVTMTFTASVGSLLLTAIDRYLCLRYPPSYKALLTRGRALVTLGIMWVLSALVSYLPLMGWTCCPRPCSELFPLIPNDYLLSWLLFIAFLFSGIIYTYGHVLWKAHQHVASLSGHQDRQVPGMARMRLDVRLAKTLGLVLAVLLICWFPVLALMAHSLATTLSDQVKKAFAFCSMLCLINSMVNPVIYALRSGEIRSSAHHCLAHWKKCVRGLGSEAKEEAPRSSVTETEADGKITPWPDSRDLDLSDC
Sequence of Cannabinoid receptor 1 (P21554 whole entry): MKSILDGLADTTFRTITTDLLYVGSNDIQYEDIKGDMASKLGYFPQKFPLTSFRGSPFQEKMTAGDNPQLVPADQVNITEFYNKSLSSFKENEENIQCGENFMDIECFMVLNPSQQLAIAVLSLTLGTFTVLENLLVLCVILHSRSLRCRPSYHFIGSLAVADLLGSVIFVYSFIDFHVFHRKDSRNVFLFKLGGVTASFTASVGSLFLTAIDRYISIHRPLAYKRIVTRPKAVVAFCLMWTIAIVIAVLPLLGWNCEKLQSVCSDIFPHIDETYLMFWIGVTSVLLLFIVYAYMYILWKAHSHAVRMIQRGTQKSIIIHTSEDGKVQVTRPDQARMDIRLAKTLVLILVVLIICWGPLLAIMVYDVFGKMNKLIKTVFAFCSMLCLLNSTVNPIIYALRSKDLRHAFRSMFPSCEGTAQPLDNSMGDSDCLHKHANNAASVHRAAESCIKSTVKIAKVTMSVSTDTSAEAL

CCCCCCCNC(=O)c1nn(-c2ccc(Cl)cc2Cl)c(-n2cccc2)c1C
Ki [1]: 0.255 µM | Ki [2]: 0.211 µM

CCCNC(=O)c1nn(-c2ccc(Cl)cc2Cl)c(-n2c(C)ccc2C)c1C
Ki [1]: 1.95 µM | Ki [2]: 0.29 µM

CCCCCCCNC(=O)c1nn(-c2ccc(F)cc2F)c(-n2c(C)ccc2C)c1C
Ki [1]: 0.365 µM | Ki [2]: 0.368 µM

CCCCCNC(=O)c1nn(-c2ccc(Cl)cc2Cl)c(-n2cccc2)c1C
Ki [1]: 0.206 µM | Ki [2]: 0.081 µM

Cc1c(C(=O)NC(C)C)nn(-c2ccc(Cl)cc2Cl)c1-n1c(C)ccc1C
Ki [1]: 1.8 µM | Ki [2]: 0.234 µM

Cc1c(C(=O)NC(C)(C)C)nn(-c2ccc(Cl)cc2Cl)c1-n1cccc1
Ki [1]: 0.0146 µM | Ki [2]: 0.0895 µM

CCC(C)(C)NC(=O)c1nn(-c2ccc(Cl)cc2Cl)c(-n2cccc2)c1C
Ki [1]: 0.0057 µM | Ki [2]: 0.0476 µM

Cc1c(C(=O)NCCC(C)(C)C)nn(-c2ccc(F)cc2F)c1-n1c(C)ccc1C
Ki [1]: 0.163 µM | Ki [2]: 0.0907 µM

CCCCCCC(C)NC(=O)c1nn(-c2ccc(Cl)cc2Cl)c(-n2cccc2)c1C (stereo unspecified)
Ki [1]: 0.237 µM | Ki [2]: 0.157 µM

CCCNC(=O)c1nn(-c2ccc(Cl)cc2Cl)c(-n2cccc2)c1C
Ki [1]: 1.5 µM | Ki [2]: 0.55 µM

Cc1c(C(=O)NCCCCCO)nn(-c2ccc(Cl)cc2Cl)c1-n1cccc1
Ki [1]: 2.34 µM | Ki [2]: 0.534 µM

CCCCCNC(=O)c1nn(-c2ccc(Cl)cc2Cl)c(-n2c(C)ccc2C)c1C
Ki [1]: 0.495 µM | Ki [2]: 0.182 µM

CCC(C)(C)NC(=O)c1nn(-c2ccc(Cl)cc2Cl)c(-n2c(C)ccc2C)c1C
Ki [1]: 0.121 µM | Ki [2]: 0.193 µM

Cc1c(C(=O)NCCC(C)(C)C)nn(-c2ccc(Cl)cc2Cl)c1-n1c(C)ccc1C
Activity [3]: inactive | Ki [1]: 0.134 µM | Activity [4]: inactive | Activity [5]: Active | Activity [6]: inactive | Activity [7]: inactive | Activity [8]: Active | Activity [9]: inactive | Ki [2]: 0.0375 µM | Activity [10]: 10% | Activity [11]: inactive | Activity [12]: 30%

CCCCNC(=O)c1nn(-c2ccc(Cl)cc2Cl)c(-n2c(C)ccc2C)c1C
Ki [1]: 0.46 µM | Ki [2]: 0.123 µM

CCCCCCC(C)NC(=O)c1nn(-c2ccc(Cl)cc2Cl)c(-n2c(C)ccc2C)c1C (stereo unspecified)
Ki [1]: 0.136 µM | Ki [2]: 0.105 µM

Cc1c(C(=O)NC(C)(C)C)nn(-c2ccc(Cl)cc2Cl)c1-n1c(C)ccc1C
Ki [1]: 0.0202 µM | Ki [2]: 0.151 µM

CCCCNC(=O)c1nn(-c2ccc(Cl)cc2Cl)c(-n2cccc2)c1C
Ki [1]: 0.796 µM | Ki [2]: 0.273 µM

CCCCCCNC(=O)c1nn(-c2ccc(Cl)cc2Cl)c(-n2cccc2)c1C
Tmax [13]: 0.5 h | Activity [14]: 10% | Activity [3]: inactive | Ki [1]: 0.383 µM | Cmax [15]: 110 ng/mL | MRT [16]: 14.3 h | Tmax [17]: 0.5 h | Cmax [18]: 170 ng/mL | Activity [4]: inactive | Activity [19]: inactive | Activity [5]: inactive | Activity [6]: inactive | Activity [20]: 97% | Activity [7]: inactive | AUC(0-t) [21]: 340 ng·h/mL | Activity [22]: inactive | MRT [23]: 14.8 h | Activity [9]: inactive | Ki [2]: 0.124 µM | Activity [24]: inactive | AUC [25]: 330 ng·h/mL | Activity [12]: 25% | half-life [26]: 13.9 h | half-life [27]: 14.4 h | Activity [28]: inactive

CCCCCCNC(=O)c1nn(-c2ccc(F)cc2F)c(-n2c(C)ccc2C)c1C
Ki [1]: 0.487 µM | Ki [2]: 0.311 µM

CCCCCCCNC(=O)c1nn(-c2ccc(Cl)cc2Cl)c(-n2c(C)ccc2C)c1C
Ki [1]: 0.205 µM | Ki [2]: 0.0972 µM

Cc1c(C(=O)NC(C)C)nn(-c2ccc(Cl)cc2Cl)c1-n1cccc1
Ki [1]: 1.13 µM | Ki [2]: 0.519 µM

Cc1c(C(=O)NCCCCCO)nn(-c2ccc(Cl)cc2Cl)c1-n1c(C)ccc1C
Ki [1]: 3.2 µM | Ki [2]: 0.372 µM

Cc1c(C(=O)NCCC(C)(C)C)nn(-c2ccc(Cl)cc2Cl)c1-n1cccc1
Ki [1]: 0.0524 µM | Ki [2]: 0.0456 µM
